Results from article PMC8048885 (International Journal of Cancer, 2021).
Where two headings read alike, the source gives them in different places.

Legend:
[1] = test system: gastric H+/K+ adenosine triphosphatase (ATPase); details: porcine gastric vessels, cited from earlier work
[2] = test system: intragastric pH; details: cited from earlier work
[3] = test system: CYP1A2; details: cited from earlier work
[4] = first steady-state pazopanib trough concentration; type: in vivo, human
How it was run: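 Observational study. Patients took the study drug 800 mg OD fasted or 600 mg OD with food and were advised to take a PPI/H2A 1 hour later; antacid users were counted as non-GAS. Only the first steady-state (>7 consecutive days) plasma trough was used, measured by validated HPLC-MS/MS.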

[5] = test system: advanced RCC; type: in vivo, human; details: univariate Cox regression
How it was run: (§1)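 PFS was defined as time on treatment until progression or death and analysed per tumour type, with GAS vs no GAS groups (PPI/H2A use on the days before first Cmin). Median PFS came from Kaplan-Meier with log rank test, and hazard ratios from univariate Cox regression; P<.05 was significant. Patients with GI abnormalities or on strong CYP3A4 inducers/inhibitors were excluded.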

[6] = test system: STS; type: in vivo, human; details: for median PFS: pazopanib 800 mg fasted cohort
How it was run: as §1

[7] = cited from earlier work
[8] = cited from earlier work; remark: listed apart in the source

| SMILES | time to fully inhibit the H+, K+ ATPase [1] | duration of pH elevation >4 ([2]; omeprazole 20 mg) | effect on CYP1A2 [3] | inhibition of H+, K+ ATPase ([1]; at 45 minutes) | duration of pH elevation >4 ([2]; pantoprazole 40 mg) | percentage of patients with Cmin below the target threshold of 20.5 mg/L ([4]; pazopanib 600 mg taken with food, with GAS) | percentage of patients with Cmin below the target threshold of 20.5 mg/L ([4]; pazopanib 600 mg taken with food, without GAS) | percentage of patients with Cmin below the target threshold of 20.5 mg/L ([4]; pazopanib 800 mg taken fasted, with GAS) | percentage of patients with Cmin below the target threshold of 20.5 mg/L ([4]; pazopanib 800 mg taken fasted, without GAS) | hazard ratio for PFS, with vs without GAS [5] | median PFS ([6]; with GAS) | median PFS ([6]; without GAS) | hazard ratio for progression or death, with vs without GAS ([6]; univariate Cox regression) | increase of exposure on intake with a high caloric meal [7] | oral bioavailability [7] | decrease of mean pazopanib Cmin levels ([7]; esomeprazole administered 12 hours after fasted intake of pazopanib) | solubility in aqueous solutions ([8]; above pH 4) | solubility in aqueous solutions ([8]; pH 1) |
| --- | --- | --- | --- | --- | --- | --- | --- | --- | --- | --- | --- | --- | --- | --- | --- | --- | --- | --- |
| COc1ccc2[nH]c([S+]([O-])Cc3ncc(C)c(OC)c3C)nc2c1 (stereo not shown) [omeprazole] | 30 min | 49.16 % of the day | dose‐dependent inducer of CYP1A2 | – | – | – | – | – | – | – | – | – | – | – | – | – | – | – |
| COc1ccnc(C[S+]([O-])c2nc3ccc(OC(F)F)cc3[nH]2)c1OC (stereo not shown) [pantoprazole] | – | – | does not affect CYP1A2 | 50% | 41.94 % of the day | – | – | – | – | – | – | – | – | – | – | – | – | – |
| Cc1ccc(Nc2nccc(N(C)c3ccc4c(C)n(C)nc4c3)n2)cc1S(N)(=O)=O [pazopanib] | – | – | – | – | – | 26.9% | 14% | 33.3% | 19.5% | 1.13 | 17 weeks | 32 weeks | 3.89 | ~ 2 fold | approximately 21% | 36% | practically insoluble | slightly soluble |
